Assay results: ChEMBL document CHEMBL5608233, “Fluorescent Peptides Sequester Redox Copper to Mitigate Oxidative Stress, Amyloid Toxicity, and Neuroinflammation” (ACS Med Chem Lett, 2024)
The source made the active and inactive calls. The rule behind the calls is not given here. Residues, ends and D or L forms follow the SMILES beside them. *: point of attachment. X1 = CN(C)c1ccc2c3c(cccc13)C(=O)N(CCN*)C2=O

Key:
[1] = target: Amyloid-beta precursor protein (Homo sapiens) (UniProt P05067); assay: Inhibition of Amyloid beta 42 (unknown origin) aggregation extracted from Escherichia coli BL21 assessed as decrease in amyloid beta fibril formation incubated for 48 hrs by atomic force microscopy
Amyloid-beta precursor protein (Homo sapiens), sequence (P05067 whole entry): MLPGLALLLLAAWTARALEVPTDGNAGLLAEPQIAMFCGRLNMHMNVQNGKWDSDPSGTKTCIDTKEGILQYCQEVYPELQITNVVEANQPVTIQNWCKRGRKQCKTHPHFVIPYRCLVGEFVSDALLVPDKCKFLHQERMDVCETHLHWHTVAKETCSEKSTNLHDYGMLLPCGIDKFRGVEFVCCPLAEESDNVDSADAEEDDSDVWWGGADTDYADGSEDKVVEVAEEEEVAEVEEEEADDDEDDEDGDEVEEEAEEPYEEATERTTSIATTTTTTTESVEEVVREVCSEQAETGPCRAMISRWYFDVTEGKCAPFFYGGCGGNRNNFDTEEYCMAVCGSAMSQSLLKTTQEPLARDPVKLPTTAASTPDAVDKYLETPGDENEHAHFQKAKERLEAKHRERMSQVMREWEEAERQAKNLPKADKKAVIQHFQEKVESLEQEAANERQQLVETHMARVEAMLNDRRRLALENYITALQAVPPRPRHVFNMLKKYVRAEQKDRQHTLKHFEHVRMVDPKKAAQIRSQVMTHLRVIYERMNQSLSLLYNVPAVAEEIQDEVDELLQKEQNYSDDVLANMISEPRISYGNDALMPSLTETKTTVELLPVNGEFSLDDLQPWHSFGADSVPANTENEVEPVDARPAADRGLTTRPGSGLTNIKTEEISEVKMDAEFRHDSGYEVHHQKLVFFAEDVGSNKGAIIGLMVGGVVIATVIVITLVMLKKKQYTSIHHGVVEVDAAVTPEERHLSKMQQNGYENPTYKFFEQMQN

[2] = target: Amyloid-beta precursor protein (Homo sapiens) (UniProt P05067); assay: Inhibition of Amyloid beta 42 (unknown origin) aggregation extracted from Escherichia coli BL21 assessed as decrease in Cu2+ induced amyloid beta fibril formation incubated for 48 hrs in presence of Cu2+ by atomic force microscopy
[3] = target: Amyloid-beta precursor protein (Homo sapiens) (UniProt P05067); assay: Inhibition of Amyloid beta 42 (unknown origin) extracted from Escherichia coli BL21 induced ROS production assessed as decrease in fluorescence intensity at 10 uM incubated for 20 mins in presence of Cu2+ and ascorbate by absorption spectroscopic analysis
[4] = species: Homo sapiens; assay: Binding affinity to Amyloid beta 16 (unknown origin) extracted from Escherichia coli BL21 by measuring quenching effect incubated for 15 mins in presence of Cu2+ by fluorescence quenching analysis
[5] = system: N9; assay: Antiinflammatory activity in LPS-induced mouse N9 cells assessed as reduction in ROS production at 10 uM incubated for 24 hrs by DCFDA staining based analysis; assay type: functional, cell-based
In short: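 N9 cells treated with LPS (1 μg/mL, 24 h) with or without peptide (10 μM, or a concentration series). ROS read with DCFDA fluorescence. n = 3, one-way ANOVA.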

[6] = Metal chelating activity assessed as compound-Fe3+ complex formation by measuring decrease in fluorescence intensity at 50 uM in presence of FeCl3 by UV-Visible fluorescence spectroscopic analysis
In short: (§1)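 Peptide solution at 50 μM mixed 1:1 with Cu2+, Zn2+, Fe3+ or Al3+. NMI emission recorded at λex 450 nm, λem 550 nm, and drop in fluorescence used to indicate complexation. Separate titration with Cu2+ (0–100 μM) into 50 μM peptide used to assess stoichiometry.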

[7] = Antioxidant activity assessed as inhibition of Cu2+ induced ROS production by measuring decrease in fluorescence intensity in presence of Cu2+ and ascorbate at 10 uM measured after 10 mins by absorption spectroscopic analysis; assay type: functional
In short: (§2)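 Ascorbate added first. After 10 min, redox cycling triggered with Cu2+ alone or peptide–Cu2+ premixed in HEPES (50 mM, pH 7.4). Ascorbate consumption followed by absorbance at 265 nm over time.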

[8] = Metal chelating activity assessed as compound-Zn2+ complex formation by measuring decrease in fluorescence intensity at 50 uM in presence of ZnCl2 by UV-Visible fluorescence spectroscopic analysis; in short: as §1
[9] = system: SH-SY5Y; assay: Cytotoxicity against human SH-SY5Y cells at 100 uM incubated for 24 hrs by MTT assay; assay type: toxicity, cell-based
In short: (§3)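 SH-SY5Y cells exposed to peptide (10–100 μM) for 24 h. Viability by MTT.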

[10] = Metal chelating activity assessed as compound-Cu2+ complex formation at 50 uM in presence of CuCl2 by UV-Visible fluorescence spectroscopic analysis; in short: as §1
[11] = Antiinflammatory activity in LPS-induced mouse N9 cells assessed as reduction in nitrite production at 10 uM incubated for 24 hrs by griess assay relative to control; assay type: functional; parameters: scale not given: the % may be the effect or the level left
In short: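 LPS (1 μg/mL)-stimulated N9 microglia treated with peptide at 10 μM. Nitric oxide quantified as nitrite in the medium by Griess assay. Nitrite in LPS-only cells set as 100%. n = 3, one-way ANOVA.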

[12] = system: SH-SY5Y; assay: Neuroprotective activity against amyloid beta 42 induced toxicity in human SH-SY5Y cells assessed as increase in cell viability at 10 uM incubated for 24 hrs by MTT assay (reference value: 55 %); assay type: functional
In short: (§4)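 SH-SY5Y cells incubated 24 h with Aβ42 fibrils (10 μM) and peptide (10 μM), in the absence or presence of Cu2+ (10 μM). Viability by MTT.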

[13] = Metal chelating activity assessed as compound-Al3+ complex formation by measuring decrease in fluorescence intensity at 50 uM in presence of AlCl3 by UV-Visible fluorescence spectroscopic analysis; in short: as §1
[14] = Cytotoxicity against human SH-SY5Y cells assessed as cell viability at 100 uM incubated for 24 hrs by MTT assay relative to control; assay type: toxicity, cell-based; details: read-out: Activity; in short: as §3
[15] = species: Homo sapiens; assay: Binding affinity to Amyloid beta 16 (unknown origin) extracted from Escherichia coli BL21 assessed as increase in absorbance band by circular dichroism spectroscopic analysis
[16] = Cytotoxicity against mouse N9 cells at upto 50 uM incubated for 24 hrs by MTT assay; assay type: toxicity, cell-based; details: n9, 24 h
In short: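 N9 microglia given a concentration series of peptide. Viability assessed.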

[17] = Metal chelating activity assessed as compound-Cu2+ complex formation measured after 2 mins in presence of CuCl2 by UV-Visible fluorescence spectroscopic analysis
[18] = system: SH-SY5Y; assay: Neuroprotective activity against amyloid beta 42 and Cu2+ induced toxicity in human SH-SY5Y cells assessed as increase in cell viability at 10 uM incubated for 24 hrs by MTT assay (reference value: 48 %); assay type: functional; in short: as §4
[19] = Antioxidant activity assessed as inhibition of Cu2+ induced ROS production by measuring decrease in fluorescence intensity in presence of ascorbate and H2O2 at 10 uM measured after 20 mins by absorption spectroscopic analysis; assay type: functional
[20] = Metal chelating activity assessed as compound-Cu2+ complex formation by measuring quenching effect measured after 20 mins in presence of CuCl2 by fluorescence quenching analysis
[21] = Antioxidant activity assessed as inhibition of Cu2+ induced ROS production by measuring decrease in fluorescence intensity in presence of Cu2+ and ascorbate at 10 uM by absorption spectroscopic analysis; assay type: functional; in short: as §2
[22] = Antioxidant activity assessed as inhibition of Cu2+ induced ROS production by measuring decrease in fluorescence intensity in presence of stoichiometric ratio of 1:1 of Cu2+ and ascorbate at 10 uM measured after 10 mins by absorption spectroscopic analysis; assay type: functional
[23] = species: Homo sapiens; assay: Binding affinity to Amyloid beta 16 (unknown origin) extracted from Escherichia coli BL21 assessed as maximal quenching in presence of Cu2+ by fluorescence quenching analysis
[24] = Metal chelating activity assessed as compound-Cu2+ complex formation by measuring decrease in fluorescence intensity at 25 uM in presence of CuCl2 by UV-Visible fluorescence spectroscopic analysis
[25] = Antioxidant activity assessed as inhibition of Cu2+ induced ROS production by measuring decrease in fluorescence intensity in presence of stoichiometric ratio of 1:2 of Cu2+ and ascorbate at 10 uM measured after 10 mins by absorption spectroscopic analysis; assay type: functional
[26] = Metal chelating activity assessed as compound-Al3+ complex formation by measuring decrease in fluorescence intensity at 25 uM in presence of AlCl3 by UV-Visible fluorescence spectroscopic analysis
[27] = Metal chelating activity assessed as compound-Fe3+ complex formation by measuring decrease in fluorescence intensity at 25 uM in presence of FeCl3 by UV-Visible fluorescence spectroscopic analysis

| inhibition [1] | inhibition [2] | Activity [6] | Activity [10] | Activity [13] | Activity [15] | Activity [17] | SMILES | Activity [5] | Activity [7] | Activity [9] | Activity [11] [%] | Activity [12] [%] | viability at 24 h, 100 µM [14] [%] | Activity [16] | Activity [18] [%] | Activity [19] | further results |
| --- | --- | --- | --- | --- | --- | --- | --- | --- | --- | --- | --- | --- | --- | --- | --- | --- | --- |
| Active | Active |  |  |  |  |  | CN(C)c1ccc2c3c(cccc13)C(=O)N(CCNC(=O)[C@H](CCC(N)=O)NC(=O)[C@H](CCCCN)NC(=O)[C@H](Cc1c[nH]cn1)NC(=O)CN)C2=O (H-GHKQ-X1) |  |  |  |  |  |  |  |  |  | inhibition [3]: Active |
| Active | Active | inactive | Active | inactive | Active | Active | CN(C)c1ccc2c3c(cccc13)C(=O)N(CCNC(=O)[C@H](CCC(N)=O)NC(=O)[C@H](CCCCN)NC(=O)[C@@H](N)Cc1c[nH]cn1)C2=O | Active |  | Non-Toxic | 85 | ~80 | > 90 | Non-Toxic | 82 | Active | Activity [20]: Active; Activity [21]: Active |
| inactive | inactive |  |  |  | inactive | Active | CN(C)c1ccc2c3c(cccc13)C(=O)N(CCNC(=O)[C@H](CCC(N)=O)NC(=O)[C@H](CCCCN)NC(=O)[C@H](Cc1c[nH]cn1)NC(=O)CNC(=O)CN)C2=O (H-GGHKQ-X1) | Active | Active | Non-Toxic | 70 | ~80 | > 90 | Non-Toxic | 85 | inactive | Activity [22]: inactive; Activity [23]: 65%; Activity [24]: Active; Activity [25]: inactive; Activity [26]: inactive; Activity [27]: inactive |

More lines, now with the values behind:

| SMILES | inhibition [1] | inhibition [2] | Activity [6] | Activity [10] | Activity [13] | Activity [15] | Activity [17] | Activity [5] | Activity [7] | Activity [9] | Activity [11] [%] | Activity [12] [%] | viability at 24 h, 100 µM [14] [%] | Activity [16] | Activity [18] [%] | Activity [19] | further results |
| --- | --- | --- | --- | --- | --- | --- | --- | --- | --- | --- | --- | --- | --- | --- | --- | --- | --- |
| CN(C)c1ccc2c3c(cccc13)C(=O)N(CCNC(=O)[C@@H](N)CCC(N)=O)C2=O | Active | inactive |  |  |  |  |  |  |  |  |  |  |  |  |  |  |  |
| CN(C)c1ccc2c3c(cccc13)C(=O)N(CCNC(=O)[C@H](CCC(N)=O)NC(=O)[C@H](CCCCN)NC(=O)[C@H](Cc1c[nH]cn1)NC(=O)[C@@H](Cc1c[nH]cn1)NC(=O)CN)C2=O | Active | Active | inactive | Active | inactive | Active | Active | Active | Active | Non-Toxic | 56 | ~80 | > 90 | Non-Toxic | 92 |  | Activity [4]: Active; Activity [8]: inactive |
| NCCCC[C@H](NC(=O)[C@H](Cc1cnc[nH]1)NC(=O)CN)C(=O)O (H-Gly-His-Lys-OH) | inactive | inactive |  |  |  |  |  |  |  |  |  |  |  |  |  |  |  |
